Test results: ChEMBL document CHEMBL1148105, “Bioactive metabolites from a marine-derived strain of the fungus Emericella variecolor” (2002)
The source made the active and inactive calls. The rule behind the calls is not given here.

Assays:
[1] = tested on: UO-31; assay: Growth inhibition of human UO31 cells; assay type: functional
Summary of the method: (§1)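 Run in the NCI 60-cell-line screen under the standard NCI protocol. Cells were tested at concentrations up to 10^-4 M. Potency was expressed as GI50 (M), taken from the NCI mean-graph data.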

[2] = tested on: PC-3; assay: Growth inhibition of human PC3 cells; assay type: functional; summary of the method: as §1
[3] = tested on: DU-145; assay: Growth inhibition of human DU145 cells; assay type: functional
Summary of the method: (§2)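 Tested in the NCI 60-cell-line screen using the standard NCI protocol, with concentrations up to 10^-4 M. Growth inhibition is reported as GI50 (M), taken from the NCI mean graphs.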

[4] = tested on: MCF7; assay: Growth inhibition of human MCF7 cells; assay type: functional; summary of the method: as §2
[5] = tested on: NCI/ADR-RES; assay: Growth inhibition of human NCI/ADR-RES cells; assay type: functional; summary of the method: as §2
[6] = tested on: MDA-MB-231; assay: Growth inhibition of human MDA-MB-231 cells; assay type: functional; summary of the method: as §2
[7] = Growth inhibition of human Hs 578T cells; assay type: functional; summary of the method: as §2
[8] = tested on: MDA-MB-435; assay: Growth inhibition of human MDA-MB-435 cells; assay type: functional; summary of the method: as §2
[9] = tested on: MDA-N; assay: Growth inhibition of human MDA-N cells; assay type: functional; summary of the method: as §2
[10] = tested on: BT-549; assay: Growth inhibition of human BT549 cells; assay type: functional; summary of the method: as §2
[11] = tested on: T47D; assay: Growth inhibition of human T47D cells; assay type: functional; summary of the method: as §1
[12] = tested on: Enterococcus faecalis; assay: Antimicrobial activity against Enterococcus faecalis at 100 ug/ml; assay type: functional, organism-based
[13] = tested on: Bacillus subtilis; assay: Antimicrobial activity against Bacillus subtilis at 100 ug/ml; assay type: functional, organism-based
[14] = tested on: Staphylococcus aureus; assay: Antimicrobial activity against Staphylococcus aureus at 100 ug/ml; assay type: functional, organism-based
[15] = tested on: Salmonella typhimurium; assay: Antimicrobial activity against Salmonella Typhimurium at 100 ug/ml; assay type: functional, organism-based; details: Salmonella enterica subsp. enterica serovar Typhimurium
[16] = tested on: Escherichia coli; assay: Antimicrobial activity against Escherichia coli at 100 ug/ml; assay type: functional, organism-based
[17] = tested on: Proteus sp.; assay: Antimicrobial activity against Proteus sp. at 100 ug/ml; assay type: functional, organism-based
[18] = tested on: Candida albicans; assay: Antimicrobial activity against Candida albicans at 100 ug/ml; assay type: functional, organism-based
[19] = tested on: CCRF-CEM; assay: Growth inhibition of human CCRF-CEM cells; assay type: functional; summary of the method: as §2
[20] = tested on: HL-60(TB); assay: Growth inhibition of human HL-60(TB) cells; assay type: functional
Summary of the method: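 Run in the NCI 60-cell line panel using the standard NCI protocol. The value is reported as GI50 in molar units, with 10^-4 M the top concentration examined.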

[21] = tested on: K562; assay: Growth inhibition of human K562 cells; assay type: functional; summary of the method: as §2
[22] = tested on: MOLT-4; assay: Growth inhibition of human MOLT4 cells; assay type: functional; summary of the method: as §2
[23] = Growth inhibition of human RPMI8266 cells; assay type: functional; summary of the method: as §1
[24] = tested on: SR; assay: Growth inhibition of human SR cells; assay type: functional; summary of the method: as §1
[25] = tested on: A549; assay: Growth inhibition of human A549 cells; assay type: functional
[26] = tested on: EKVX; assay: Growth inhibition of human EKVX cells; assay type: functional; summary of the method: as §2
[27] = tested on: HOP-62; assay: Growth inhibition of human HOP62 cells; assay type: functional; summary of the method: as §2
[28] = tested on: HOP-92; assay: Growth inhibition of human HOP92 cells; assay type: functional; summary of the method: as §2
[29] = tested on: NCI-H226; assay: Growth inhibition of human NCI-H226 cells; assay type: functional; summary of the method: as §2
[30] = tested on: NCI-H23; assay: Growth inhibition of human NCI-H23 cells; assay type: functional; summary of the method: as §2
[31] = tested on: NCI-H322M; assay: Growth inhibition of human NCI-H322M cells; assay type: functional; summary of the method: as §2
[32] = tested on: NCI-H460; assay: Growth inhibition of human NCI-H460 cells; assay type: functional; summary of the method: as §2
[33] = tested on: NCI-H522; assay: Growth inhibition of human NCI-H522 cells; assay type: functional; summary of the method: as §2
[34] = tested on: COLO 205; assay: Growth inhibition of human COLO205 cells; assay type: functional; summary of the method: as §2
[35] = tested on: HCC 2998; assay: Growth inhibition of human HCC2998 cells; assay type: functional; summary of the method: as §2
[36] = tested on: HCT-116; assay: Growth inhibition of human HCT116 cells; assay type: functional; summary of the method: as §2
[37] = read-out: pLC50 (the source's name) (converted)

Compound: COc1cccc(/C=C/[C@H]2O[C@@H](C)[C@H](O)[C@@H]2O)c1CO [VARITRIOL]
- GI50 [1]: > 100 µM
- CC50 [1, 37]: > 100 µM
- TGI ([1]; read-out: pTGI): > 100 µM
- GI50 [2]: > 100 µM
- CC50 [2, 37]: > 100 µM
- TGI ([2]; read-out: pTGI): > 100 µM
- GI50 [3]: 1.1 µM
- CC50 [3, 37]: > 100 µM
- TGI ([3]; read-out: pTGI (converted)): 2.4 µM
- GI50 [4]: > 100 µM
- CC50 [4, 37]: > 100 µM
- TGI ([4]; read-out: pTGI): > 100 µM
- GI50 [5]: > 100 µM
- CC50 [5, 37]: > 100 µM
- TGI ([5]; read-out: pTGI): > 100 µM
- GI50 [6]: > 100 µM
- CC50 [6, 37]: > 100 µM
- TGI ([6]; read-out: pTGI): > 100 µM
- GI50 [7]: > 100 µM
- CC50 [7, 37]: > 100 µM
- TGI ([7]; read-out: pTGI): > 100 µM
- GI50 [8]: > 100 µM
- CC50 [8, 37]: > 100 µM
- TGI ([8]; read-out: pTGI): > 100 µM
- GI50 [9]: > 100 µM
- CC50 [9, 37]: > 100 µM
- TGI ([9]; read-out: pTGI): > 100 µM
- GI50 [10]: > 100 µM
- CC50 [10, 37]: > 100 µM
- TGI ([10]; read-out: pTGI): > 100 µM
- GI50 [11]: 0.209 µM
- CC50 [11, 37]: > 100 µM
- TGI ([11]; read-out: pTGI (converted)): 1.05 µM
- Activity [12]: inactive
- Activity [13]: inactive
- Activity [14]: inactive
- Activity [15]: inactive
- Activity [16]: inactive
- Activity [17]: inactive
- Activity [18]: inactive
- GI50 [19]: 25.7 µM
- CC50 [19, 37]: > 100 µM
- TGI ([19]; read-out: pTGI (converted)): 70.8 µM
- GI50 [20]: 25.1 µM
- CC50 [20, 37]: > 100 µM
- TGI ([20]; read-out: pTGI): > 100 µM
- GI50 [21]: > 100 µM
- CC50 [21, 37]: > 100 µM
- TGI ([21]; read-out: pTGI): > 100 µM
- GI50 [22]: > 100 µM
- CC50 [22, 37]: > 100 µM
- TGI ([22]; read-out: pTGI): > 100 µM
- GI50 [23]: > 100 µM
- CC50 [23, 37]: > 100 µM
- TGI ([23]; read-out: pTGI): > 100 µM
- GI50 [24]: > 100 µM
- CC50 [24, 37]: > 100 µM
- TGI ([24]; read-out: pTGI): > 100 µM
- GI50 [25]: > 100 µM
- CC50 [25, 37]: > 100 µM
- TGI ([25]; read-out: pTGI): > 100 µM
- GI50 [26]: > 100 µM
- CC50 [26, 37]: > 100 µM
- TGI ([26]; read-out: pTGI): > 100 µM
- GI50 [27]: > 100 µM
- CC50 [27, 37]: > 100 µM
- TGI ([27]; read-out: pTGI): > 100 µM
- GI50 [28]: > 100 µM
- CC50 [28, 37]: > 100 µM
- TGI ([28]; read-out: pTGI): > 100 µM
- GI50 [29]: > 100 µM
- CC50 [29, 37]: > 100 µM
- TGI ([29]; read-out: pTGI): > 100 µM
- GI50 [30]: > 100 µM
- CC50 [30, 37]: > 100 µM
- TGI ([30]; read-out: pTGI): > 100 µM
- GI50 [31]: > 100 µM
- CC50 [31, 37]: > 100 µM
- TGI ([31]; read-out: pTGI): > 100 µM
- GI50 [32]: > 100 µM
- CC50 [32, 37]: > 100 µM
- TGI ([32]; read-out: pTGI): > 100 µM
- GI50 [33]: > 100 µM
- CC50 [33, 37]: > 100 µM
- TGI ([33]; read-out: pTGI): > 100 µM
- GI50 [34]: 95.5 µM
- CC50 [34, 37]: > 100 µM
- TGI ([34]; read-out: pTGI): > 100 µM
- GI50 [35]: > 100 µM
- CC50 [35, 37]: > 100 µM
- TGI ([35]; read-out: pTGI): > 100 µM
- GI50 [36]: > 100 µM
